Data: ChEMBL document CHEMBL4020843, “Ligand-Based NMR Study of C-X-C Chemokine Receptor Type 4 (CXCR4)-Ligand Interactions on Living Cancer Cells” (J Med Chem, 2018)
Calls of active or inactive are those of the source. The rule behind the calls is not given here. Residues, ends and D or L forms follow the SMILES beside them.

What was measured:
[1] = target: T1, C-X-C chemokine receptor type 4 (Homo sapiens, UniProt P61073); test: Antagonist activity at CXCR4 in human CCRF-CEM cells assessed as inhibition of PE-conjugated 12G5 antibody binding; type: cell-based
T1 sequence (P61073 whole entry): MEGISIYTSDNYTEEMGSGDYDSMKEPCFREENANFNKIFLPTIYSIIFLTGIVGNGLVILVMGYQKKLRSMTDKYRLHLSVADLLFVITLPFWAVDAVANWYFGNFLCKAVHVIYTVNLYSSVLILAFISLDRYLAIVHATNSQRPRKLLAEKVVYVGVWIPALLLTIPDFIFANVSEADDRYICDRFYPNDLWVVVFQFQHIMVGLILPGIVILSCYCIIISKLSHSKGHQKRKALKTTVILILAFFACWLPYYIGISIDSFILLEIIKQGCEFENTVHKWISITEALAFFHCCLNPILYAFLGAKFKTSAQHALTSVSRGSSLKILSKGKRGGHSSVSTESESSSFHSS
In short: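 CCRF-CEM cells (5 × 10^5) preincubated 30 min at 37 °C, 5% CO2 with peptide at 0.01, 0.1, 1 and 10 µM in PBS plus 0.2% BSA and 0.1% NaN3. Then labeled 30 min with PE anti-CXCR4 antibody clone 12G5. IC50 taken as concentration reducing 12G5 binding by 50%, reported as mean ± SD.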

[2] = tested on: Plasma; test: Drug level in human plasma treated with (4R,7S,10S,13S,16R)-16-((S)-2-((S)-2-amino-5-guanidinopentanamido)propanam(4R,7S,10S,13S,16R)-16-((S)-2-((S)-2-amino-5-guanidinopentanamido)propanamido)-7,10-dibenzyl-13-(3-guanidinopropyl)-6,9,12,15-tetraoxo-1,2-dithia-5,8,11,14-tetraazacycloheptadecane-4-carboxylic acid after 15 to 30 mins by ESI-RP-HPLC analysis; type: ADME, cell-free
In short: (§1)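 Peptide in sterile water mixed with 90% human serum and incubated at 37 °C. Aliquots taken at 0, 15, 30, 60 and 120 min, precipitated with ACN/0.1% TFA and centrifuged (12 000 rpm, 15 min, 4 °C). Supernatant analysed by RP-HPLC with a 10–90% ACN (0.1% TFA) gradient over 20 min. Relative peptide level taken from A230 peak integration.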

[3] = target: T1, C-X-C chemokine receptor type 4; test: Binding affinity to CXCR4 in human CCRF-CEM cell membranes in presence of plerixafor by WaterLOGSY-NMR method
In short: (§2)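 Pellet of 20 x 10^6 intact cells (CCRF-CEM, CXCR4-null CHO or CXCR4-stably transfected CHO) resuspended in 450 µL PBS pH 7.4 plus 50 µL 2H2O. Peptide added for STD, WaterLOGSY or trNOESY 1H NMR. Spectra of peptide alone and of cells alone acquired as reference. Competition run by adding plerixafor to the indicated concentration (0.010–0.100 mM in STD). STD/WaterLOGSY read as signal-to-noise ratio.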

[4] = target: T1, C-X-C chemokine receptor type 4; test: Binding affinity to CXCR4 in human CCRF-CEM cell membranes assessed as signal to noise ratio in presence of 0.02 mM plerixafor by STD-NMR method; in short: as §2
[5] = tested on: Plasma; test: Drug metabolism in human plasma assessed as [Cys-Arg-Phe-Phe-Cys]-COOH metabolite formation after 15 to 30 mins by ESI-RP-HPLC analysis; type: ADME, cell-free; in short: as §1
[6] = target: T1, C-X-C chemokine receptor type 4; test: Binding affinity to CXCR4 in human CCRF-CEM cell membranes assessed as signal to noise ratio in presence of 0.05 mM plerixafor by STD-NMR method; in short: as §2
[7] = Half life in human plasma by HPLC analysis; type: ADME, cell-free; in short: as §1
[8] = Stability in human CCRF-CEM cells up to 2 hrs by NMR spectral analysis; type: ADME, cell-based
[9] = target: T1, C-X-C chemokine receptor type 4; test: Binding affinity to CXCR4 in human CCRF-CEM cell membranes by WaterLOGSY-NMR method; in short: as §2
[10] = target: T1, C-X-C chemokine receptor type 4; test: Binding affinity to CXCR4 in human CCRF-CEM cell membranes assessed as signal to noise ratio in presence of 0.1 mM plerixafor by STD-NMR method; in short: as §2
[11] = target: T1, C-X-C chemokine receptor type 4; test: Binding affinity to CXCR4 in human CCRF-CEM cell membranes assessed as signal to noise ratio in presence of 0.01 mM plerixafor by STD-NMR method; in short: as §2
[12] = target: T1, C-X-C chemokine receptor type 4; test: Binding affinity to CXCR4 in human CCRF-CEM cell membranes assessed as signal to noise ratio by STD-NMR method; in short: as §2
[13] = tested on: Plasma; test: Stability in human plasma up to 120 mins by ESI-RP-HPLC analysis; type: ADME, cell-free; details: 2 h; in short: as §1
[14] = target: T1, C-X-C chemokine receptor type 4; test: Binding affinity to CXCR4 (unknown origin) expressed in CHO cell membranes assessed as signal to noise ratio by STD-NMR method; in short: as §2
[15] = species on record: Cricetulus griseus; test: Binding affinity to CHO cell membranes assessed as signal to noise ratio by STD-NMR method; in short: as §2
[16] = Stability in human CCRF-CEM cells up to 6 hrs by NMR spectral analysis; type: ADME, cell-based

C[C@H](NC(=O)c1ccc(NC(=N)N)cc1)C(=O)N[C@H]1CSSC[C@@H](C(=O)O)NC(=O)[C@H](Cc2ccccc2)NC(=O)[C@H](Cc2ccccc2)NC(=O)[C@H](CCCNC(=N)N)NC1=O (HELM PEPTIDE1{[N=C(N)Nc1ccc(C(=O)[*:2])cc1].A.C.R.F.F.C}$PEPTIDE1,PEPTIDE1,3:R3-7:R3$$$V2.0)
IC50 [1]: > 10 µM

N=C(N)NCCC[C@@H]1NC(=O)[C@@H](N)CSSC[C@@H](C(=O)O)NC(=O)[C@H](Cc2ccccc2)NC(=O)[C@H](Cc2ccccc2)NC1=O (HELM PEPTIDE1{C.R.F.F.C}$PEPTIDE1,PEPTIDE1,1:R3-5:R3$$$V2.0)
Drug metabolism [2]: Metabolite_Detected

C[C@H](NC(=O)[C@@H](N)CCCNC(=N)N)C(=O)N[C@H]1CSSC[C@@H](C(=O)O)NC(=O)[C@H](Cc2ccccc2)NC(=O)[C@H](Cc2ccccc2)NC(=O)[C@H](CCCNC(=N)N)NC1=O
Activity [3]: inactive | Ratio [4]: 6.3 | Drug metabolism [5]: Metabolite_Detected | Ratio [6]: 6.1 | half-life [7]: 22 min | Stability [8]: Unstable | Activity [9]: Active | Ratio [10]: 5.9 | Ratio [11]: 7.2 | Ratio [12]: 13.3

C[C@H](NC(=O)C1CCN(C(=N)N)CC1)C(=O)N[C@H]1CSSC[C@@H](C(=O)O)NC(=O)[C@H](Cc2ccccc2)NC(=O)[C@H](Cc2ccccc2)NC(=O)[C@H](CCCNC(=N)N)NC1=O (HELM PEPTIDE1{[N=C(N)N1CCC(C(=O)[*:2])CC1].A.C.R.F.F.C}$PEPTIDE1,PEPTIDE1,3:R3-7:R3$$$V2.0)
IC50 [1]: > 10 µM

C[C@H](NC(=O)c1cccc(NC(=N)N)c1)C(=O)N[C@H]1CSSC[C@@H](C(=O)O)NC(=O)[C@H](Cc2ccccc2)NC(=O)[C@H](Cc2ccccc2)NC(=O)[C@H](CCCNC(=N)N)NC1=O (HELM PEPTIDE1{[N=C(N)Nc1cccc(C(=O)[*:2])c1].A.C.R.F.F.C}$PEPTIDE1,PEPTIDE1,3:R3-7:R3$$$V2.0)
Stability [13]: Stable | IC50 [1]: 3.2 µM | Ratio [14]: 35.9 | Ratio [15]: 12.5 | half-life [7]: > 120 min | Ratio [12]: 10 | Stability [16]: Stable

C[C@H](NC(=O)CCCNC(=N)N)C(=O)N[C@H]1CSSC[C@@H](C(=O)O)NC(=O)[C@H](Cc2ccccc2)NC(=O)[C@H](Cc2ccccc2)NC(=O)[C@H](CCCNC(=N)N)NC1=O (HELM PEPTIDE1{[N=C(N)NCCCC(=O)[*:2]].A.C.R.F.F.C}$PEPTIDE1,PEPTIDE1,3:R3-7:R3$$$V2.0)
IC50 [1]: > 10 µM

C[C@H](NC(=O)[C@H](N)CCCNC(=N)N)C(=O)N[C@H]1CSSC[C@@H](C(=O)O)NC(=O)[C@H](Cc2ccccc2)NC(=O)[C@H](Cc2ccccc2)NC(=O)[C@H](CCCNC(=N)N)NC1=O
IC50 [1]: > 10 µM | Ratio [14]: 9.6 | Ratio [15]: 8.2

C[C@@H]1NC(=O)[C@H](Cc2ccccc2)NC(=O)[C@@H](NC(=O)[C@H](CCCNC(=N)N)NC(=O)[C@@H](N)Cc2ccccc2)CSSC[C@@H](C(=O)O)NC(=O)[C@H](CCCNC(=N)N)NC1=O (HELM PEPTIDE1{F.R.C.F.A.R.C}$PEPTIDE1,PEPTIDE1,3:R3-7:R3$$$V2.0)
IC50 [1]: > 10 µM | Ratio [14]: 10.2 | Ratio [15]: 11.7

CC(=O)N[C@@H](CCCNC(=N)N)C(=O)N[C@@H](C)C(=O)N[C@H]1CSSC[C@@H](C(=O)O)NC(=O)[C@H](Cc2ccccc2)NC(=O)[C@H](Cc2ccccc2)NC(=O)[C@H](CCCNC(=N)N)NC1=O (HELM PEPTIDE1{[ac].R.A.C.R.F.F.C}$PEPTIDE1,PEPTIDE1,4:R3-8:R3$$$V2.0)
Activity [9]: Active
